# In ChEMBL document CHEMBL4706624, “Synthesis and evaluation of new quinazoline-benzimidazole hybrids as potent anti-microbial agents against multidrug resistant Staphylococcus aureus and Mycobacterium tuberculosis” (Eur J Med Chem, 2021):
# How the values were obtained:
# [1] = tested on: Mycobacterium tuberculosis; experiment: Antitubercular activity against Mycobacterium tuberculosis H37Rv ATCC 27294 measured after 7 days by broth microdilution method; assay type: functional; details: H37Rv ATCC 27294, 168 h, time 7 day
# Outline: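 H37Rv in Middlebrook 7H9 with 10% ADC, 0.2% glycerol, 0.05% Tween-80. Inoculum ~10⁶ cfu/mL set by OD600. Twofold serial dilutions, 0.0064–0.00005 g/100 mL. Incubated at 37 °C for 7 days, then Presto blue resazurin read-out. MIC = lowest concentration inhibiting visible growth. Triplicate runs, each in duplicate.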
# Klebsiella pneumoniae = experiment: Antibacterial activity against Klebsiella pneumoniae BAA-1705 measured after 16 to 18 hrs; assay type: functional; details: ATCC BAA-1705, time 16-18 hrs
# Outline: (§1)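 Broth microdilution MIC. Strains grown on MHA; a single colony was grown overnight in CA-MHB at 37 °C with shaking for 18–24 h. Cultures were diluted by OD600 to ~10⁶ cfu/mL and exposed to compound at […]. Plates were incubated at 37 °C for 16-18 h. MIC = lowest concentration with no visible growth. Levofloxacin was the reference. Three independent runs, each in duplicate.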
# [2] = Cytotoxicity against African green monkey Vero cells assessed as reduction in cell viability measured after 72 hrs by MTT assay; assay type: cell-based; details: chlorocebus sabaeus
# Outline: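 Vero cells (ATCC CCL-81), ~10³ cells/well, held 24 h at 37 °C in 5% CO₂. Compound at 100–5 mg/L for 72 h. MTT was added for 4 h, formazan dissolved in DMSO, OD read at 540 nm. CC50 = concentration giving 50% viability reduction. Doxorubicin was the positive control. Triplicate.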
# Pseudomonas aeruginosa = experiment: Antibacterial activity against Pseudomonas aeruginosa ATCC 27853 measured after 16 to 18 hrs; assay type: functional; details: time 16-18 hrs; outline: as §1
# Mycobacteroides chelonae = experiment: Antimycobacterial activity against Mycobacterium chelonae ATCC 35752 by broth microdilution method; assay type: functional
# Outline: (§2)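 Broth microdilution MIC in Middlebrook 7H9 with 10% ADC-Tween-80 (BSA, dextrose, 0.2% glycerol, 0.05% Tween-80). Inoculum ~10⁶ cfu/mL set by OD600. Compounds were twofold serially diluted, 0.0064–0.00005 g/100 mL (DMSO stocks). Presto blue resazurin dye was used as read-out. MIC = lowest concentration inhibiting visible growth. Triplicate runs, each in duplicate.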
# [3] = Selectivity index, ratio of CC50 for cytotoxicity against African green monkey Vero cells to MIC for antibacterial activity against Staphylococcus aureus ATCC 29213; assay type: toxicity, cell-based; details: read-out: Selectivity Index
# Outline: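 SI = Vero CC50 (MTT, 72 h) divided by MIC against S. aureus ATCC 29213 (CA-MHB broth microdilution, 16-18 h, 37 °C).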
# [4] = tested on: Mycobacteroides abscessus; experiment: Antimycobacterial activity against Mycobacterium abscessus ATCC 19977 by broth microdilution method; assay type: functional; outline: as §2
# Escherichia coli = experiment: Antibacterial activity against Escherichia coli ATCC 25922 measured after 16 to 18 hrs; assay type: functional; details: time 16-18 hrs; outline: as §1
# [5] = tested on: Mycolicibacterium fortuitum; experiment: Antimycobacterial activity against Mycobacterium fortuitum ATCC 6841 by broth microdilution method; assay type: functional; outline: as §2
# Acinetobacter baumannii = experiment: Antibacterial activity against Acinetobacter baumannii BAA1605 measured after 16 to 18 hrs; assay type: functional; details: time 16-18 hrs; outline: as §1
# Staphylococcus aureus [6] = experiment: Antibacterial activity against Staphylococcus aureus ATCC 29213 measured after 16 to 18 hrs; assay type: functional; details: time 16-18 hrs; outline: as §1
# Staphylococcus aureus [7] = experiment: Antibacterial activity against methicillin-resistant Staphylococcus aureus NR10129 measured after 16 to 18 hrs; assay type: functional; details: time 16-18 hrs; outline: as §1
# Staphylococcus aureus [8] = experiment: Antibacterial activity against methicillin-resistant Staphylococcus aureus NR10193 measured after 16 to 18 hrs; assay type: functional; details: time 16-18 hrs; outline: as §1
# Staphylococcus aureus [9] = experiment: Antibacterial activity against methicillin-resistant Staphylococcus aureus NR10192 measured after 16 to 18 hrs; assay type: functional; details: time 16-18 hrs; outline: as §1
# Staphylococcus aureus [10] = experiment: Antibacterial activity against methicillin-resistant Staphylococcus aureus NR100 measured after 16 to 18 hrs; assay type: functional; details: time 16-18 hrs; outline: as §1
# Staphylococcus aureus [11] = experiment: Antibacterial activity against vancomycin-resistant Staphylococcus aureus VRS1 measured after 16 to 18 hrs; assay type: functional; details: time 16-18 hrs; outline: as §1
# Staphylococcus aureus [12] = experiment: Antibacterial activity against methicillin-resistant Staphylococcus aureus NR10194 measured after 16 to 18 hrs; assay type: functional; details: time 16-18 hrs; outline: as §1
# Staphylococcus aureus [13] = experiment: Antibacterial activity against methicillin-resistant Staphylococcus aureus NR10186 measured after 16 to 18 hrs; assay type: functional; details: time 16-18 hrs; outline: as §1
# Staphylococcus aureus [14] = experiment: Antibacterial activity against vancomycin-resistant Staphylococcus aureus VRS4 measured after 16 to 18 hrs; assay type: functional; details: time 16-18 hrs; outline: as §1
# Staphylococcus aureus [15] = experiment: Antibacterial activity against methicillin-sensitive Staphylococcus aureus ATCC 29213 measured after 16 to 18 hrs; assay type: functional; details: time 16-18 hrs; outline: as §1
# Staphylococcus aureus [16] = experiment: Antibacterial activity against methicillin-resistant Staphylococcus aureus NR10198 measured after 16 to 18 hrs; assay type: functional; details: time 16-18 hrs; outline: as §1
# Staphylococcus aureus [17] = experiment: Antibacterial activity against vancomycin-resistant Staphylococcus aureus VRS12 measured after 16 to 18 hrs; assay type: functional; details: time 16-18 hrs; outline: as §1
# Staphylococcus aureus [18] = experiment: Antibacterial activity against methicillin-resistant Staphylococcus aureus NR10191 measured after 16 to 18 hrs; assay type: functional; details: time 16-18 hrs; outline: as §1
# Staphylococcus aureus [19] = experiment: Antibacterial activity against methicillin-resistant Staphylococcus aureus NR119 measured after 16 to 18 hrs; assay type: functional; details: time 16-18 hrs; outline: as §1
smiles,measurement,setting,value
O=C(Nc1ccc(Nc2nc(-c3ccccc3)nc3ccccc23)cc1)c1cc(Br)ccc1Cl,MIC,[1],4 µg/mL
COc1ccc(-c2nc(Nc3ccc(-c4nc5cc(Cl)ccc5[nH]4)cc3)c3ccccc3n2)cc1OC,MIC,Klebsiella pneumoniae,> 64 µg/mL
same,CC50 at 72 h,[2],> 100 µg/mL
same,MIC,Pseudomonas aeruginosa,> 64 µg/mL
same,MIC,Mycobacteroides chelonae,> 64 µg/mL
same,selectivity ratio,[3],> 6.25
same,MIC,[4],> 64 µg/mL
same,MIC,Escherichia coli,> 64 µg/mL
same,MIC,[5],> 64 µg/mL
same,MIC,Acinetobacter baumannii,> 64 µg/mL
same,MIC,Staphylococcus aureus [6],16 µg/mL
same,MIC,[1],32 µg/mL
O=[N+]([O-])c1ccc2[nH]c(-c3ccc(Nc4nc(-c5ccccc5)nc5ccccc45)cc3)nc2c1,MIC,Klebsiella pneumoniae,> 64 µg/mL
same,CC50 at 72 h,[2],100 µg/mL
same,MIC,Pseudomonas aeruginosa,> 64 µg/mL
same,MIC,Mycobacteroides chelonae,> 64 µg/mL
same,selectivity ratio,[3],12.5
same,MIC,[4],> 64 µg/mL
same,MIC,Escherichia coli,> 64 µg/mL
same,MIC,[5],> 64 µg/mL
same,MIC,Acinetobacter baumannii,> 64 µg/mL
same,MIC,Staphylococcus aureus [6],> 64 µg/mL
same,MIC,[1],8 µg/mL
CC[C@@H](CO)NCCN[C@@H](CC)CO [ETHAMBUTOL],MIC,[1],1 µg/mL
NNC(=O)c1ccncc1 [ISONIAZID],MIC,[1],0.03 µg/mL
C[C@H]1COc2c(N3CCN(C)CC3)c(F)cc3c(=O)c(C(=O)O)cn1c23.C[C@H]1COc2c(N3CCN(C)CC3)c(F)cc3c(=O)c(C(=O)O)cn1c23.O [LEVOFLOXACIN],MIC,Staphylococcus aureus [7],0.25 µg/mL
same,MIC,Staphylococcus aureus [8],32 µg/mL
same,MIC,Klebsiella pneumoniae,64 µg/mL
same,MIC,Staphylococcus aureus [9],16 µg/mL
same,MIC,Pseudomonas aeruginosa,0.5 µg/mL
same,MIC,Mycobacteroides chelonae,0.03 µg/mL
same,MIC,Staphylococcus aureus [10],0.25 µg/mL
same,MIC,[4],1 µg/mL
same,MIC,Staphylococcus aureus [11],32 µg/mL
same,MIC,Staphylococcus aureus [12],0.125 µg/mL
same,MIC,Escherichia coli,0.125 µg/mL
same,MIC,[5],0.03 µg/mL
same,MIC,Staphylococcus aureus [13],8 µg/mL
same,MIC,Staphylococcus aureus [14],> 64 µg/mL
same,MIC,Staphylococcus aureus [15],0.125 µg/mL
same,MIC,Staphylococcus aureus [16],8 µg/mL
same,MIC,Staphylococcus aureus [17],32 µg/mL
same,MIC,Staphylococcus aureus [6],0.015 µg/mL
same,MIC,Staphylococcus aureus [18],32 µg/mL
same,MIC,Staphylococcus aureus [19],16 µg/mL
C[C@@H](O)[C@H]1C(=O)N2C(C(=O)O)=C(S[C@@H]3CN[C@H](C(=O)N(C)C)C3)[C@H](C)[C@H]12 [MEROPENEM],MIC,Staphylococcus aureus [7],4 µg/mL
same,MIC,Staphylococcus aureus [8],64 µg/mL
same,MIC,Staphylococcus aureus [9],64 µg/mL
same,MIC,Staphylococcus aureus [10],32 µg/mL
same,MIC,Staphylococcus aureus [11],64 µg/mL
same,MIC,Staphylococcus aureus [12],1 µg/mL
same,MIC,Staphylococcus aureus [13],8 µg/mL
same,MIC,Staphylococcus aureus [14],64 µg/mL
same,MIC,Staphylococcus aureus [15],0.0625 µg/mL
same,MIC,Staphylococcus aureus [16],4 µg/mL
same,MIC,Staphylococcus aureus [17],16 µg/mL
same,MIC,Staphylococcus aureus [18],64 µg/mL
same,MIC,Staphylococcus aureus [19],64 µg/mL
COc1cccc(OC)c1C(=O)N[C@@H]1C(=O)N2[C@@H]1SC(C)(C)[C@@H]2C(=O)O [METHICILLIN],MIC,Staphylococcus aureus [7],> 64 µg/mL
same,MIC,Staphylococcus aureus [8],> 64 µg/mL
same,MIC,Staphylococcus aureus [9],> 64 µg/mL
same,MIC,Staphylococcus aureus [10],> 64 µg/mL
same,MIC,Staphylococcus aureus [11],> 64 µg/mL
same,MIC,Staphylococcus aureus [12],32 µg/mL
same,MIC,Staphylococcus aureus [13],> 64 µg/mL
same,MIC,Staphylococcus aureus [14],> 64 µg/mL
same,MIC,Staphylococcus aureus [15],1 µg/mL
same,MIC,Staphylococcus aureus [16],> 64 µg/mL
same,MIC,Staphylococcus aureus [17],> 64 µg/mL
same,MIC,Staphylococcus aureus [18],> 64 µg/mL
same,MIC,Staphylococcus aureus [19],> 64 µg/mL
CO[C@H]1/C=C/O[C@@]2(C)Oc3c(C)c(O)c4c(O)c(c(/C=N/N5CCN(C)CC5)c(O)c4c3C2=O)NC(=O)/C(C)=C\C=C\[C@H](C)[C@H](O)[C@@H](C)[C@@H](O)[C@@H](C)[C@H](OC(C)=O)[C@@H]1C [RIFAMPIN],MIC,[1],0.06 µg/mL
CN[C@@H]1[C@H](O[C@H]2[C@H](O[C@H]3[C@H](O)[C@@H](O)[C@H](N=C(N)N)[C@@H](O)[C@@H]3N=C(N)N)O[C@@H](C)[C@]2(O)C=O)O[C@@H](CO)[C@H](O)[C@H]1O [STREPTOMYCIN],MIC,[1],1 µg/mL
CN[C@H](CC(C)C)C(=O)N[C@H]1C(=O)N[C@@H](CC(N)=O)C(=O)N[C@H]2C(=O)N[C@H]3C(=O)N[C@H](C(=O)N[C@H](C(=O)O)c4cc(O)cc(O)c4-c4cc3ccc4O)[C@H](O)c3ccc(c(Cl)c3)Oc3cc2cc(c3O[C@@H]2O[C@H](CO)[C@@H](O)[C@H](O)[C@H]2O[C@H]2C[C@](C)(N)[C@H](O)[C@H](C)O2)Oc2ccc(cc2Cl)[C@H]1O [VANCOMYCIN],MIC,Staphylococcus aureus [11],> 64 µg/mL
same,MIC,Staphylococcus aureus [14],> 64 µg/mL
same,MIC,Staphylococcus aureus [17],> 64 µg/mL
